Reference: ChEMBL document CHEMBL3352487, “Synthesis, antibacterial activity, and biological evaluation of formyl hydroxyamino derivatives as novel potent peptide deformylase inhibitors against drug-resistant bacteria” (Eur J Med Chem, 2014)
Values after ≈ are worked out from the molar mass of the structure shown.

What was measured:
Staphylococcus aureus [1] = experiment: Antimicrobial activity against Staphylococcus aureus ATCC 33591 in septicemia mouse model assessed as mortality of host at 5 mg/kg administered intragastrically measured after 14 days relative to control; format: functional; conditions: ATCC 33591, po, 336 h, route intragastric
In short: (§1)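 Septicemia model: outbred mice inoculated i.p. with a 90–100% lethal dose (5 × 10^6 CFU/mL) in 0.5 mL brain heart infusion broth with 5% mucin. Drug in 20% DMSO given intragastrically after infection at 5, 10 or 20 mg/kg, 0.1 mL. Six mice per dose; cumulative mortality over 14 days; ED50 derived.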

Staphylococcus aureus [2] = experiment: Antimicrobial activity against Staphylococcus aureus WCUH29 after 24 hrs by broth microdilution method; format: functional; conditions: WCUH29, 24 h
In short: (§2)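 Broth microdilution following NCCLS M7-A4; ATCC strains and clinical isolates from a provincial hospital.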

[3] = Clearance in Sprague-Dawley rat at 5 mg/kg, iv; format: ADME, organism-based; set-up: dose 5 mg/kg, route intravenous; conditions: in vivo
Staphylococcus aureus [4] = experiment: Antimicrobial activity against Staphylococcus aureus ATCC 33591 in septicemia mouse model assessed as mortality of host at 10 mg/kg administered intragastrically measured after 14 days relative to control; format: functional; conditions: ATCC 33591, po, 336 h, route intragastric; in short: as §1
Streptococcus pyogenes [5] = experiment: Antimicrobial activity against Streptococcus pyogenes 1308007P after 24 hrs by broth microdilution method; format: functional; in short: as §2
[6] = Protein binding in CD1 mouse plasma at 2 uM by equilibrium dialysis; format: ADME, cell-free; conditions: read-out: PPB (converted)
Staphylococcus aureus [7] = experiment: Antimicrobial activity against methicillin-susceptible Staphylococcus aureus after 24 hrs by broth microdilution method; format: functional; in short: as §2
[8] = AUC (0 to infinity) in Sprague-Dawley rat at 25 mg/kg, po; format: ADME, organism-based; set-up: dose 25 mg/kg, route oral, time infinity; conditions: plasma
Streptococcus pneumoniae [9] = experiment: Antimicrobial activity against Streptococcus pneumoniae ERY2 after 24 hrs by broth microdilution method; format: functional; conditions: ERY2, 24 h; in short: as §2
Haemophilus influenzae [10] = experiment: Antimicrobial activity against AcrA-deficient Haemophilus influenzae H128 after 24 hrs by broth microdilution method; format: functional; conditions: H128, 24 h; in short: as §2
Haemophilus influenzae [11] = experiment: Antimicrobial activity against Haemophilus influenzae H128 after 24 hrs by broth microdilution method; format: functional; conditions: H128, 24 h; in short: as §2
[12] = Drug recovery in CD1 mouse plasma at 2 uM by equilibrium dialysis; format: ADME, cell-free; conditions: read-out: Drug recovery
In short: (§3)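 Pooled CD-1 mouse plasma spiked to 2 µM final, equilibrium dialysis in triplicate against 100 mM PBS pH 7.4, 4 h at 37 °C with rotation; matrix-matched samples acetonitrile-precipitated, LC-MS/MS with internal standards. Unbound = free/total ×100; recovery = (free+total)/pre-dialysis ×100.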

[13] = Cmax in Sprague-Dawley rat at 25 mg/kg, po; format: ADME, organism-based; set-up: dose 25 mg/kg, route oral; conditions: in vivo
[14] = test system: Staphylococcus epidermidis; experiment: Antimicrobial activity against Staphylococcus epidermidis after 24 hrs by broth microdilution method; format: functional; in short: as §2
[15] = Half life in Sprague-Dawley rat at 25 mg/kg, po; format: ADME, organism-based; set-up: dose 25 mg/kg, route oral; conditions: in vivo
Staphylococcus aureus [16] = experiment: Antimicrobial activity against Staphylococcus aureus OXFORD after 24 hrs by broth microdilution method; format: functional
In short: (§4)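 Broth microdilution following NCCLS M7-A4, using ATCC strains and clinical isolates from a provincial hospital.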

[17] = AUC (0 to t) in Sprague-Dawley rat at 5 mg/kg, iv; format: ADME, organism-based; set-up: dose 5 mg/kg, route intravenous; conditions: plasma
[18] = Tmax in Sprague-Dawley rat at 25 mg/kg, po; format: ADME, organism-based; set-up: dose 25 mg/kg, route oral; conditions: in vivo
Streptococcus pneumoniae [19] = experiment: Antimicrobial activity against Streptococcus pneumoniae N1387 after 24 hrs by broth microdilution method; format: functional; conditions: N1387, 24 h; in short: as §2
Haemophilus influenzae [20] = experiment: Antimicrobial activity against Haemophilus influenzae Q1 after 24 hrs by broth microdilution method; format: functional; conditions: Q1, 24 h; in short: as §2
Staphylococcus aureus [21] = experiment: Antimicrobial activity against methicillin-resistant Staphylococcus aureus after 24 hrs by broth microdilution method; format: functional; in short: as §4
Streptococcus pneumoniae [22] = experiment: Antimicrobial activity against Streptococcus pneumoniae 1629 after 24 hrs by broth microdilution method; format: functional; conditions: Streptococcus pneumoniae, 1629, 24 h; in short: as §2
Enterococcus faecium = experiment: Antimicrobial activity against Enterococcus faecium X7501 after 24 hrs by broth microdilution method; format: functional; conditions: X7501, 24 h; in short: as §2
Escherichia coli [23] = experiment: Antimicrobial activity against Escherichia coli isolate 1 after 24 hrs by broth microdilution method; format: functional; conditions: isolate 1, 24 h; in short: as §2
[24] = Mean residence time (0 to t) in Sprague-Dawley rat at 5 mg/kg, iv; format: ADME, organism-based; set-up: dose 5 mg/kg, route intravenous; conditions: in vivo
Escherichia coli [25] = experiment: Antimicrobial activity against Escherichia coli isolate 2 after 24 hrs by broth microdilution method; format: functional; conditions: isolate 2, 24 h; in short: as §2
Streptococcus pyogenes [26] = experiment: Antimicrobial activity against Streptococcus pyogenes 1307006P after 24 hrs by broth microdilution method; format: functional; in short: as §2
[27] = Mean residence time (0 to t) in Sprague-Dawley rat at 25 mg/kg, po; format: ADME, organism-based; set-up: dose 25 mg/kg, route oral; conditions: in vivo
[28] = AUC (0 to t) in Sprague-Dawley rat at 25 mg/kg, po; format: ADME, organism-based; set-up: dose 25 mg/kg, route oral; conditions: plasma
[29] = Oral bioavailability in Sprague-Dawley rat at 25 mg/kg; format: ADME, organism-based; conditions: in vivo
[30] = Half life in Sprague-Dawley rat at 5 mg/kg, iv; format: ADME, organism-based; set-up: dose 5 mg/kg, route intravenous; conditions: in vivo
Enterococcus faecalis = experiment: Antimicrobial activity against Enterococcus faecalis Isolate 1 after 24 hrs by broth microdilution method; format: functional; conditions: Isolate 1, 24 h; in short: as §2
[31] = Fraction unbound in CD1 mouse plasma at 2 uM by equilibrium dialysis; format: ADME, cell-free; in short: as §3
[32] = Volume of distribution at steady state in Sprague-Dawley rat at 5 mg/kg, iv; format: ADME, organism-based; set-up: dose 5 mg/kg, route intravenous; conditions: in vivo, read-out: Vdss
Escherichia coli [33] = experiment: Antimicrobial activity against Escherichia coli isolate 3 after 24 hrs by broth microdilution method; format: functional; conditions: isolate 3, 24 h; in short: as §2
hERG (KCNH2) [34] = biological target: T1, hERG (KCNH2) (Homo sapiens, UniProt Q12809); experiment: Inhibition of human ERG at 10 uM
T1 sequence (Q12809 whole entry): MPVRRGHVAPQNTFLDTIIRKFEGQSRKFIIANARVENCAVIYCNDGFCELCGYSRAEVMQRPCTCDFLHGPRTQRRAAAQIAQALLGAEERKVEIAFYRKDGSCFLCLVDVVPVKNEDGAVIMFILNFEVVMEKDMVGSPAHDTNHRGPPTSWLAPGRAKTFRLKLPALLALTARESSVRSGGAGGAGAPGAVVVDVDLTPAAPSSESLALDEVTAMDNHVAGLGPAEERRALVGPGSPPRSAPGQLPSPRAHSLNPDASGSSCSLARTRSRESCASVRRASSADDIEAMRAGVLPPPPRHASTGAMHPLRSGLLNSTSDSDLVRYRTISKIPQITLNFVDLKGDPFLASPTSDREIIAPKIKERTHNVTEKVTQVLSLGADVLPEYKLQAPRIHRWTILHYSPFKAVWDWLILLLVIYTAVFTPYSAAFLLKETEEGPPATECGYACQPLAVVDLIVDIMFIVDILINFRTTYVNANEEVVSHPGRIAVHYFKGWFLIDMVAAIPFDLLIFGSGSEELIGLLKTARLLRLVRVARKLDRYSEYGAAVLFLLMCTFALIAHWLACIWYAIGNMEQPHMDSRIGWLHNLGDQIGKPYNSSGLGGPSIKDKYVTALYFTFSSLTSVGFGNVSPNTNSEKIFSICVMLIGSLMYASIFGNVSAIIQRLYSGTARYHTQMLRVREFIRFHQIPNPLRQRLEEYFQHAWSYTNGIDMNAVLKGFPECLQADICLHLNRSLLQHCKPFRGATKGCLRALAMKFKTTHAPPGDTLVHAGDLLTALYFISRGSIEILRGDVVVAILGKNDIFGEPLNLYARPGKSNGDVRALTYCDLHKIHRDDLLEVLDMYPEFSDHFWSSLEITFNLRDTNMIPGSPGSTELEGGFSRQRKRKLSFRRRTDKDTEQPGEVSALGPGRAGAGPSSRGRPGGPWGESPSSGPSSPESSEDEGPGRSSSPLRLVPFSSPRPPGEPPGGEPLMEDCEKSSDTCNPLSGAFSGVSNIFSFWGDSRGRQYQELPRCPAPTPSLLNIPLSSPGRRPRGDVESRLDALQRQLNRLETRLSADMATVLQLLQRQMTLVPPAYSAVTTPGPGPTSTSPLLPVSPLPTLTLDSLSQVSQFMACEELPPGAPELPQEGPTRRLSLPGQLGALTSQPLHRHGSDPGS

Staphylococcus aureus [35] = experiment: Antimicrobial activity against Staphylococcus aureus ATCC 33591 in septicemia mouse model assessed as mortality of host at 20 mg/kg administered intragastrically measured after 14 days relative to control; format: functional; conditions: ATCC 33591, po, 336 h, route intragastric; in short: as §1
Staphylococcus aureus [36] = experiment: Antimicrobial activity against Staphylococcus aureus ATCC 33591 in septicemia mouse model administered intragastrically measured after 14 days; format: functional; conditions: ATCC 33591, po, 336 h
hERG (KCNH2) [37] = biological target: T1, hERG (KCNH2); experiment: Inhibition of human ERG at 1 uM
Staphylococcus aureus [38] = experiment: Antimicrobial activity against Staphylococcus aureus after 24 hrs by broth microdilution method; format: functional; in short: as §2
[39] = AUC (0 to infinity) in Sprague-Dawley rat at 5 mg/kg, iv; format: ADME, organism-based; set-up: time infinity, dose 5 mg/kg, route intravenous; conditions: plasma
Moraxella catarrhalis = experiment: Antimicrobial activity against Moraxella catarrhalis 1502 after 24 hrs by broth microdilution method; format: functional; conditions: Moraxella catarrhalis, 1502, 24 h; in short: as §2

In the case of `C=C1C[C@@H](C(=O)Nc2ncc(C)s2)N(C(=O)[C@H](CCCC)CN(O)C=O)C1`, the mortality at 5 mg/kg (Staphylococcus aureus [1]) is reported as 83%, the MIC (Staphylococcus aureus [2]) is reported as 0.125 µg/mL (≈ 0.317 µM) and the clearance [3] is reported as 4.83 mL/min/kg. For the same molecule, the mortality at 10 mg/kg (Staphylococcus aureus [4]) was 66%, the MIC (Streptococcus pyogenes [5]) was 2 µg/mL (≈ 5.07 µM) and the fraction unbound at 2 µM [6] was 0.01. The MIC (Staphylococcus aureus [7]) was 0.5 µg/mL (≈ 1.27 µM), the AUC(0-inf) [8] was 58300 ng·h/mL and the MIC (Streptococcus pneumoniae [9]) was 2 µg/mL (≈ 5.07 µM). The MIC (Haemophilus influenzae [10]) was ≤ 0.06 µg/mL, the MIC (Haemophilus influenzae [11]) was 4 µg/mL (≈ 10.1 µM) and the recovery at 2 µM [12] was 93.7%. For the same molecule, the Cmax [13] was 15700 ng/mL, the MIC [14] was 0.0625 µg/mL (≈ 0.158 µM) and the half-life [15] was 3.02 h. For the same molecule, the MIC (Staphylococcus aureus [16]) was 0.5 µg/mL (≈ 1.27 µM), the AUC(0-t) [17] was 19800 ng·h/mL and the Tmax [18] was 0.688 h. The MIC (Streptococcus pneumoniae [19]) was 1 µg/mL (≈ 2.53 µM), the MIC (Haemophilus influenzae [20]) was 4 µg/mL (≈ 10.1 µM) and the MIC (Staphylococcus aureus [21]) was 0.0312 µg/mL (≈ 0.0791 µM). The MIC (Streptococcus pneumoniae [22]) was 2 µg/mL (≈ 5.07 µM), the MIC (Enterococcus faecium) was 2 µg/mL (≈ 5.07 µM) and the MIC (Escherichia coli [23]) was 64 µg/mL (≈ 162 µM). For the same molecule, the MRT last [24] was 2.03 h, the MIC (Escherichia coli [25]) was 32 µg/mL (≈ 81.1 µM) and the MIC (Streptococcus pyogenes [26]) was 2 µg/mL (≈ 5.07 µM). The MRT last [27] was 3.41 h, the AUC(0-t) [28] was 58100 ng·h/mL and the bioavailability [29] was 58.9%. It also gave a half-life [30] of 3.21 h, an MIC (Enterococcus faecalis) of 4 µg/mL (≈ 10.1 µM) and a fraction unbound at 2 µM [31] of 0.01. The Vd [32] was 0.571 L/kg, the MIC (Escherichia coli [33]) was 64 µg/mL (≈ 162 µM) and the inhibition at 10 µM (hERG (KCNH2) [34]) was -2.98%. For the same molecule, the mortality at 20 mg/kg (Staphylococcus aureus [35]) was 50%, the ED50 (Staphylococcus aureus [36]) was 19.6 mg/kg and the inhibition at 1 µM (hERG (KCNH2) [37]) was -0.35%. For the same molecule, the MIC (Staphylococcus aureus [38]) was 0.25 µg/mL (≈ 0.634 µM), the AUC(0-inf) [39] was 19800 ng·h/mL and the MIC (Moraxella catarrhalis) was ≤ 0.06 µg/mL.

`CC(=O)NC[C@H]1CN(c2ccc(N3CCOCC3)c(F)c2)C(=O)O1` [LINEZOLID] gave a mortality at 5 mg/kg (Staphylococcus aureus [1]) of 83%, a mortality at 10 mg/kg (Staphylococcus aureus [4]) of 66% and an MIC [14] of 0.5 µg/mL (≈ 1.48 µM). The MIC (Escherichia coli [23]) was > 64 µg/mL, the MIC (Escherichia coli [25]) was > 64 µg/mL and the mortality at 20 mg/kg (Staphylococcus aureus [35]) was 16%. The ED50 (Staphylococcus aureus [36]) was 11.9 mg/kg.
